From the RNAGym collection of RNA variant scans (doi:10.1038/nmeth.2970)

B1: NELF-E aptamer (parent)
chain: CCCAACGACUGCCGAGCGAGAUUACGCUUGAGCGCCCCACUGAGGAUGCCCACGGGCGAUUGGGGCACGG

Variants of: B1
Experiment: HiTS-RAP
Conditions: with NELF-E (Drosophila)
Procedure, shortened: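 Aptamer DNA templates bearing a T7 promoter and a ter site were sequenced on an Illumina GAIIx flowcell. T7 RNA polymerase then transcribed them in situ, and GST-Tus halted transcription over 30 minutes at 37°C. After a 30-minute room-temperature equilibration with NELF-E-mOrange at 0.064 to 1000 nM in HEPES binding buffer, clusters were imaged, using only the first binding curve. Intensities normalised to sequencing intensity were averaged per sequence and fitted with weighted Hill fits to give Kd, retaining only fits whose variance stayed under 1,000,000.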

| Variant | Kd [nM] |
| --- | --- |
| CCCAACGACUGCCGAGCGAGAUGACGCUUGAGCGCCCCACUGAGGAUGCCUACGGGCGAUUGGGGCACGG [U23G C51U] | 7.2 |
| CCCAACGACUGCCGAGCGAGAUGACGCUUGAGCGCCCCACUGAGGAUGCCGACGGGCGAUUGGGGCACGG [U23G C51G] | 5.33 |
| CCCAACGACUGCCGAGCGAGAUGACGCUUGAGCGCCCCACUGAGGAUGCCCACGGGCGAUUGGGGCUCGG [U23G A67U] | 7.58 |
| CCCAACGACUGCCGAGCGAGAUGACGCUUGAGCGCCCCACUGAGGAUGCCCACGGGCGAUUGGGGCGCGG [U23G A67G] | 6.23 |
| CCCAACGACUGCCGAGCGAGAUGACGCUUGAGCGCCCCACUGAGGAUGCCCACGGGCGAUUGGGGCCCGG [U23G A67C] | 4.59 |
| CCCAACGACUGCCGAGCGAGAUGACGCUUGAGCGCCCCACUGAGGAUGCCCACGGGUGAUUGGGGCACGG [U23G C57U] | 5.72 |
| CCCAACGACUGCCGAGCGAGAUGAUGCUUGAGCGCCCCACUGAGGAUGCCCACGGGCGAUUGGGGCACGG [U23G C25U] | 5.73 |
| CCCAACGACUGCCGAGCGAGAUGAGGCUUGAGCGCCCCACUGAGGAUGCCCACGGGCGAUUGGGGCACGG [U23G C25G] | 5.84 |
| CCCAACGACUGCCGAGCGAGAUGACGCUUGAGCGGCCCACUGAGGAUGCCCACGGGCGAUUGGGGCACGG [U23G C35G] | 7.07 |
| CCCAACGACUGCCGAGCGAGAUGACGCUUGAGCGUCCCACUGAGGAUGCCCACGGGCGAUUGGGGCACGG [U23G C35U] | 11.5 |
| CCCAACGACUGCCGAGCGAGAUGACGCUUGAGCGCCCCACUGAGGAUGGCCACGGGCGAUUGGGGCACGG [U23G C49G] | 7.29 |
| CCCAACGACUGCCGAGCGAGAUGACGCUUGAGCGCCCCACUGAGGAUGUCCACGGGCGAUUGGGGCACGG [U23G C49U] | 15.6 |
| CCCAACGACUGCCGAGCGAGAUGACGUUUGAGCGCCCCACUGAGGAUGCCCACGGGCGAUUGGGGCACGG [U23G C27U] | 4.59 |
| CCCAACGACUGCCGAGCGAGAUGACGCUUGAGCGCCCCACUGAGGAUGCUCACGGGCGAUUGGGGCACGG [U23G C50U] | 12.6 |
| CCCAACGACUGCCGAGCGAGAUGACGCUUGAGCGCCCCACUGAGGAUGCGCACGGGCGAUUGGGGCACGG [U23G C50G] | 5.73 |
| CCCAACGACUGCCGAGCGAGAUGACGCUUGAGCGCCCCACUGAGGAUGCACACGGGCGAUUGGGGCACGG [U23G C50A] | 16.7 |
| CCCAACGACUGCCGAGCGAGAUGACGCUUGAGCGCCCCACUGAGGAUGCCCACGGGCGGUUGGGGCACGG [U23G A59G] | 57.5 |
| CCCAACGACUGCCGAGCGAGAUGACGCUUGAGCGCCCCACUGAGGAUGCCCUCGGGCGAUUGGGGCACGG [U23G A52U] | 17.6 |
| CCCAACGACUGCCGAGCGAGAUGACACUUGAGCGCCCCACUGAGGAUGCCCACGGGCGAUUGGGGCACGG [U23G G26A] | 6.05 |
| CCCAACGACUGCCGAGCGAGAUGACUCUUGAGCGCCCCACUGAGGAUGCCCACGGGCGAUUGGGGCACGG [U23G G26U] | 6.03 |

| Variant | Kd [nM] |
| --- | --- |
| CCCAACGACUGCCGAGCGAGAUGACGCUUGAGCGCCCCACUGAGGAUGCCCAAGGGCGAUUGGGGCACGG [U23G C53A] | 6.72 |
| CCCAACGACUGCCGAGCGAGAUGACGCUUGAGCGCCCCACUGAGGAUGCCCAGGGGCGAUUGGGGCACGG [U23G C53G] | 7.15 |
| CCCAACGACUGCCGAGCGAGAUGACGCUUGAGCGCCCCACUGAGGAUGCCCAUGGGCGAUUGGGGCACGG [U23G C53U] | 4.17 |
| CCCAACGACUGCCGAGCGAGAUGACGCUUGAGCGCGCCACUGAGGAUGCCCACGGGCGAUUGGGGCACGG [U23G C36G] | 5.58 |
| CCCAACGACUGCCGAGCGAGAUGACGCUUGAGCGCUCCACUGAGGAUGCCCACGGGCGAUUGGGGCACGG [U23G C36U] | 8.06 |
| CCCAACGACUGCCGAGCGAGAUGACGCUUGAGCGCACCACUGAGGAUGCCCACGGGCGAUUGGGGCACGG [U23G C36A] | 8.43 |
| CCCAACGACUGCCGAGCGAGAUGACGCUUGAGGGCCCCACUGAGGAUGCCCACGGGCGAUUGGGGCACGG [U23G C33G] | 8.04 |
| CCCAACGACUGCCGAGCGAGAUGACGCUUGAGAGCCCCACUGAGGAUGCCCACGGGCGAUUGGGGCACGG [U23G C33A] | 5.51 |
| CCCAACGACUGCCGAGCGAGAUGACGCUUGAGUGCCCCACUGAGGAUGCCCACGGGCGAUUGGGGCACGG [U23G C33U] | 6.01 |
| CCCAACGACUGCCGAGCGAGAUGACGCUUGAGCGCCUCACUGAGGAUGCCCACGGGCGAUUGGGGCACGG [U23G C37U] | 13.8 |
| CCCAACGACUGCCGAGCGAGAUGACGCUUGAGCGCCGCACUGAGGAUGCCCACGGGCGAUUGGGGCACGG [U23G C37G] | 7.9 |
| CCCAACGACUGCCGAGCGAGAUGACGCUUGAGCGCCACACUGAGGAUGCCCACGGGCGAUUGGGGCACGG [U23G C37A] | 13.4 |
| CCCAACGACUGCCGAGCGAGAUGACGCUUGAGCGCCCCAGUGAGGAUGCCCACGGGCGAUUGGGGCACGG [U23G C40G] | 5.5 |
| CCCAACGACUGCCGAGCGAGAUGACGCUUGAGCGCCCCAUUGAGGAUGCCCACGGGCGAUUGGGGCACGG [U23G C40U] | 135 |
| CCCAACGACUGCCGAGCGAGAUGACGCUUUAGCGCCCCACUGAGGAUGCCCACGGGCGAUUGGGGCACGG [U23G G30U] | 7.41 |
| CCCAACGACUGCCGAGCGAGAUGACGCUUAAGCGCCCCACUGAGGAUGCCCACGGGCGAUUGGGGCACGG [U23G G30A] | 4.6 |
| CCCAACGACUGCCGAGCGAGAUGACGCUUGAGCGCCCAACUGAGGAUGCCCACGGGCGAUUGGGGCACGG [U23G C38A] | 35.2 |
| CCCAACGACUGCCGAGCGAGAUGACGCUUGAGCGCCCUACUGAGGAUGCCCACGGGCGAUUGGGGCACGG [U23G C38U] | 9.73 |
| CCCAACGACUGCCGAGCGAGAUGACGCUUGAGCGCCCCACUGAGGAUGCCCACGGGCGAUUGGGGUACGG [U23G C66U] | 6 |
